Test results published in ChEMBL document CHEMBL5329156, “Discovery and development of novel substituted monohydrazides as potent antifungal agents” (RSC Med Chem, 2023).
Calls of active or inactive are those of the source.

Experiments:
Candida albicans [1] = experiment: Antifungal activity against Candida albicans ATCC 10231 assessed as fungal growth inhibition by double dilution method; format: functional
Procedure, shortened: (§1)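 Broth microdilution after CLSI M27-A3/M38-A2 with minor changes. Single colony grown overnight in YPD at 35 °C, 200 rpm. Compound final range 0.06-31.3 µg/mL; incubated 48 h at 35 °C.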

Candida albicans [2] = experiment: Antifungal activity against Candida albicans ATCC 64124 assessed as fungal growth inhibition by double dilution method; format: functional
Procedure, shortened: (§2)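 Broth microdilution after CLSI M27-A3/M38-A2 with minor modifications. A single colony was grown overnight in YPD at 35 °C with shaking at 200 rpm. Cells were mixed 1:1 with compound (final 0.06-31.3 µg/mL, from DMSO stocks) and incubated 48 h at 35 °C.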

Candida albicans [3] = experiment: Antifungal activity against itraconazole/fluconazole susceptible Candida albicans ATCC MYA-2876 assessed as fungal growth inhibition by double dilution method; format: functional; procedure, shortened: as §2
Candida albicans [4] = experiment: Antifungal activity against itraconazole/fluconazole resistant Candida albicans ATCC 90819 assessed as fungal growth inhibition by double dilution method; format: functional; procedure, shortened: as §2
Candida albicans [5] = experiment: Antifungal activity against itraconazole/fluconazole susceptible Candida albicans ATCC MYA-2310 assessed as fungal growth inhibition by double dilution method; format: functional; procedure, shortened: as §2
Candida albicans [6] = experiment: Antifungal activity against itraconazole/fluconazole resistant Candida albicans ATCC MYA-1237 assessed as fungal growth inhibition by double dilution method; format: functional; procedure, shortened: as §2
Candida albicans [7] = experiment: Antifungal activity against itraconazole/fluconazole resistant Candida albicans ATCC MYA-1003 assessed as fungal growth inhibition by double dilution method; format: functional; procedure, shortened: as §2
Nakaseomyces glabratus [8] = experiment: Antifungal activity against Candida glabrata ATCC 2001 assessed as fungal growth inhibition by double dilution method; format: functional; procedure, shortened: as §1
Pichia kudriavzevii [9] = experiment: Antifungal activity against Pichia kudriavzevii ATCC 6258 assessed as fungal growth inhibition by double dilution method; format: functional; procedure, shortened: as §1
Nakaseomyces glabratus [10] = experiment: Antifungal activity against Candida glabrata ATCC 22019 assessed as fungal growth inhibition by double dilution method; format: functional; procedure, shortened: as §1
[Candida] auris [11] = Antifungal activity against Candida auris AR Bank # 0384 assessed as fungal growth inhibition by double dilution method; format: functional; conditions: Candidozyma auris; procedure, shortened: as §1
[Candida] auris [12] = Antifungal activity against Candida auris AR Bank # 0390 assessed as fungal growth inhibition by double dilution method; format: functional; conditions: Candidozyma auris; procedure, shortened: as §1
Cryptococcus neoformans = experiment: Antifungal activity against Cryptococcus neoformans ATCC MYA-895 assessed as fungal growth inhibition by double dilution method; format: functional; procedure, shortened: as §1
Aspergillus terreus = experiment: Antifungal activity against Aspergillus terreus ATCC MYA-3633 assessed as fungal growth inhibition by double dilution method; format: functional
Aspergillus fumigatus [13] = experiment: Antifungal activity against Aspergillus fumigatus NRRL 163 assessed as fungal growth inhibition by double dilution method; format: functional
Aspergillus flavus = experiment: Antifungal activity against Aspergillus flavus ATCC MYA-3631 assessed as fungal growth inhibition by double dilution method; format: functional
Aspergillus nidulans = experiment: Antifungal activity against Aspergillus nidulans ATCC 38163 assessed as fungal growth inhibition by double dilution method; format: functional
Aspergillus fumigatus [14] = experiment: Antifungal activity against Aspergillus fumigatus NRRL 5109 assessed as fungal growth inhibition by double dilution method; format: functional
Aspergillus fumigatus [15] = experiment: Antifungal activity against Aspergillus fumigatus NRRL 6113 assessed as fungal growth inhibition by double dilution method; format: functional
[Candida] auris [16] = Antifungal activity against Candida auris AR Bank # 381 assessed as fungal growth inhibition by double dilution method; format: functional; conditions: Candidozyma auris; procedure, shortened: as §1
[Candida] auris [17] = Antifungal activity against Candida auris AR Bank # 382 assessed as fungal growth inhibition by double dilution method; format: functional; conditions: Candidozyma auris; procedure, shortened: as §1
[Candida] auris [18] = Antifungal activity against Candida auris AR Bank # 383 assessed as fungal growth inhibition by double dilution method; format: functional; conditions: Candidozyma auris; procedure, shortened: as §1
[Candida] auris [19] = Antifungal activity against Candida auris AR Bank # 384 assessed as fungal growth inhibition by double dilution method; format: functional; conditions: Candidozyma auris; procedure, shortened: as §1
[Candida] auris [20] = Antifungal activity against Candida auris AR Bank # 385 assessed as fungal growth inhibition by double dilution method; format: functional; conditions: Candidozyma auris; procedure, shortened: as §1
[Candida] auris [21] = Antifungal activity against Candida auris AR Bank # 386 assessed as fungal growth inhibition by double dilution method; format: functional; conditions: Candidozyma auris; procedure, shortened: as §1
[Candida] auris [22] = Antifungal activity against Candida auris AR Bank # 387 assessed as fungal growth inhibition by double dilution method; format: functional; conditions: Candidozyma auris; procedure, shortened: as §1
[Candida] auris [23] = Antifungal activity against Candida auris AR Bank # 388 assessed as fungal growth inhibition by double dilution method; format: functional; conditions: Candidozyma auris; procedure, shortened: as §1
[Candida] auris [24] = Antifungal activity against Candida auris AR Bank # 389 assessed as fungal growth inhibition by double dilution method; format: functional; conditions: Candidozyma auris; procedure, shortened: as §1
[Candida] auris [25] = Antifungal activity against Candida auris AR Bank # 390 assessed as fungal growth inhibition by double dilution method; format: functional; conditions: Candidozyma auris; procedure, shortened: as §1
Candida duobushaemulonii [26] = experiment: Antifungal activity against Candida duobushaemulonii AR Bank # 391 assessed as fungal growth inhibition by double dilution method; format: functional; conditions: Candidozyma duobushaemuli; procedure, shortened: as §1
Candida duobushaemulonii [27] = experiment: Antifungal activity against Candida duobushaemulonii AR Bank # 392 assessed as fungal growth inhibition by double dilution method; format: functional; conditions: Candidozyma duobushaemuli; procedure, shortened: as §1
[Candida] haemuloni [28] = Antifungal activity against Candida haemulonii AR Bank # 393 assessed as fungal growth inhibition by double dilution method; format: functional; conditions: Candidozyma haemuli; procedure, shortened: as §1
Candida duobushaemulonii [29] = experiment: Antifungal activity against Candida duobushaemulonii AR Bank # 394 assessed as fungal growth inhibition by double dilution method; format: functional; conditions: Candidozyma duobushaemuli; procedure, shortened: as §1
[Candida] haemuloni [30] = Antifungal activity against Candida haemulonii AR Bank # 395 assessed as fungal growth inhibition by double dilution method; format: functional; conditions: Candidozyma haemuli; procedure, shortened: as §1
Kodamaea ohmeri = experiment: Antifungal activity against Kodamaea ohmeri AR Bank # 396 assessed as fungal growth inhibition by double dilution method; format: functional; procedure, shortened: as §1
Pichia kudriavzevii [31] = experiment: Antifungal activity against Pichia kudriavzevii AR Bank # 397 assessed as fungal growth inhibition by double dilution method; format: functional; procedure, shortened: as §1
Clavispora lusitaniae = experiment: Antifungal activity against Clavispora lusitaniae AR Bank # 398 assessed as fungal growth inhibition by double dilution method; format: functional; procedure, shortened: as §1
Saccharomyces cerevisiae [32] = experiment: Antifungal activity against Saccharomyces cerevisiae AR Bank # 399 assessed as fungal growth inhibition by double dilution method; format: functional; procedure, shortened: as §1
Saccharomyces cerevisiae [33] = experiment: Antifungal activity against Saccharomyces cerevisiae AR Bank # 400 assessed as fungal growth inhibition by double dilution method; format: functional; procedure, shortened: as §1
Candida albicans [34] = experiment: Antibiofilm activity against Candida albicans ATCC 10231 assessed as reduction in biofilm production at 1.96 to 3.9 microg/ml by biofilm formation assay; format: functional, organism-based; conditions: dose 1.96-3.9 µg/ml

O=C(NNc1cc(F)ccc1F)c1ccccn1
0.24 µg/mL: MIC (Pichia kudriavzevii [9]) | MIC ([Candida] auris [11]) | MIC ([Candida] auris [17]) | MIC (Candida duobushaemulonii [27]) | MIC (Candida duobushaemulonii [29]) | MIC ([Candida] haemuloni [30]) | MIC (Pichia kudriavzevii [31])
3.9 µg/mL: MIC (Candida albicans [3]) | MIC (Nakaseomyces glabratus [8]) | MIC (Nakaseomyces glabratus [10]) | MIC (Aspergillus flavus)
> 31.3 µg/mL: MIC (Aspergillus fumigatus [13]) | MIC (Aspergillus fumigatus [15])
0.49 µg/mL: MIC (Cryptococcus neoformans) | MIC (Aspergillus nidulans) | MIC ([Candida] auris [18]) | MIC ([Candida] auris [20]) | MIC ([Candida] auris [22]) | MIC ([Candida] auris [23]) | MIC ([Candida] auris [24]) | MIC (Candida duobushaemulonii [26]) | MIC (Clavispora lusitaniae)
0.12 µg/mL: MIC (Candida albicans [1]) | MIC ([Candida] auris [21]) | MIC (Kodamaea ohmeri)
1.95 µg/mL: MIC (Candida albicans [2]) | MIC (Candida albicans [5]) | MIC (Candida albicans [6]) | MIC ([Candida] auris [16]) | MIC ([Candida] auris [19]) | MIC (Saccharomyces cerevisiae [32]) | MIC (Saccharomyces cerevisiae [33])
0.98 µg/mL: MIC (Candida albicans [4]) | MIC (Candida albicans [7]) | MIC ([Candida] auris [12]) | MIC (Aspergillus terreus) | MIC ([Candida] auris [25]) | MIC ([Candida] haemuloni [28])
15.6 µg/mL: MIC (Aspergillus fumigatus [14])
inactive: Activity (Candida albicans [34])
